Experimental data reported in ChEMBL document CHEMBL2407064 (J Med Chem, 2013).
pEC50, pIC50: −log10 of the molar value. Activity calls are given as the source filed them. The rule behind the calls is not given here.

Legend:
[1] = target: T1, Neuronal acetylcholine receptor; alpha3/alpha6/beta2/beta3 (Homo sapiens, UniProt P17787+P32297+Q05901+Q15825); test: Agonist activity at human alpha6/alpha3beta2beta3 nAChR expressed in human SHEP1 cells assessed as stimulation of 86Rb+ ion efflux after 5 mins by liquid scintillation counting analysis; type: cell-based
[2] = target: T1, Neuronal acetylcholine receptor; alpha3/alpha6/beta2/beta3; test: Antagonist activity at human alpha6/alpha3beta2beta3 nAChR expressed in human SHEP1 cells assessed as inhibition of carbamylcholine-induced 86Rb+ ion efflux preincubated for 10 mins by liquid scintillation counting analysis; type: cell-based
[3] = test system: Salmonella typhimurium; test: Genotoxicity in Salmonella typhimurium TA1537 up to 3 x 10^5 uM by Ames test; type: toxicity, organism-based; conditions: salmonella enterica subsp. enterica serovar typhimurium
[4] = test system: Salmonella typhimurium; test: Genotoxicity in Salmonella typhimurium TA1537 up to 3 x 10^5 uM by Ames test in presence of liver S9 fraction; type: toxicity, organism-based; conditions: salmonella enterica subsp. enterica serovar typhimurium
[5] = test system: Mus musculus; test: Toxicity in BALB/cJ mouse assessed as sedative effect at 5 mg/kg, ip; type: organism-based; set-up: dose 5 mg/kg, route intraperitoneal; conditions: in vivo
[6] = target: T2, Acetylcholine receptor; alpha1/beta1/delta/gamma (Homo sapiens) (UniProt P02708+P07510+P11230+Q07001); test: Antagonist activity at alpha1beta1gammadelta nAChR in human TE671/RD cells assessed as inhibition of carbamylcholine-induced 86Rb+ ion efflux preincubated for 10 mins by liquid scintillation counting analysis; type: cell-based
[7] = test system: Mus musculus; test: Toxicity in BALB/cJ mouse assessed as occurrence of tremor at 5 mg/kg, ip; type: organism-based; set-up: dose 5 mg/kg, route intraperitoneal; conditions: in vivo
[8] = test system: Mus musculus; test: Toxicity in BALB/cJ mouse assessed as mortality at 10 mg/kg, ip; type: organism-based; set-up: dose 10 mg/kg, route intraperitoneal; conditions: in vivo
[9] = target: T2, Acetylcholine receptor; alpha1/beta1/delta/gamma (Homo sapiens); test: Agonist activity at alpha1beta1gammadelta nAChR in human TE671/RD cells assessed as stimulation of 86Rb+ ion efflux after 5 mins by liquid scintillation counting analysis; type: cell-based
Method in brief: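 Human TE671/RD cells, which natively express muscle-type α1β1γδ nAChRs, maintained at low passage (1–26) and split 1/300 weekly. 86Rb+ efflux. Agonism given as EC50 with efficacy normalized to carbamylcholine.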

[10] = test system: Mus musculus; test: Antidepressant-like activity in BALB/cJ mouse assessed as decrease in immobility time at 1 to 10 mg/kg, ip administered 30 mins before test measured for 6 mins by forced swimming test; type: functional, organism-based
Method in brief: (§1)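 Male BALB/cJ mice, 8–10 weeks old. Drugs dissolved in water and given i.p. or orally at 10 ml/kg, 30 min before the trial. Sertraline 20 mg/kg was the positive control. Each mouse was placed in a glass cylinder with 12 cm of 23 ± 1 °C water, and immobility (floating) was timed over a 6 min trial. ANOVA with Fisher's LSD; n = 9–10/group.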

[11] = test system: Mus musculus; test: Antidepressant-like activity in BALB/cJ mouse assessed as decrease in immobility time at 20 mg/kg, ip administered 30 mins before test measured for 6 mins by forced swimming test; type: functional, organism-based; set-up: dose 20 mg/kg; method in brief: as §1
[12] = test system: Mus musculus; test: Antidepressant-like activity in BALB/cJ mouse assessed as decrease in immobility time at 1 mg/kg, po administered 30 mins before test measured for 6 mins by forced swimming test; type: functional, organism-based; set-up: dose 1 mg/kg; method in brief: as §1
[13] = test system: Mus musculus; test: Antidepressant-like activity in BALB/cJ mouse assessed as decrease in immobility time at 1 mg/kg, ip administered 30 mins before test measured for 6 mins by forced swimming test; type: functional, organism-based; set-up: dose 1 mg/kg; method in brief: as §1
[14] = test system: Salmonella typhimurium; test: Genotoxicity in Salmonella typhimurium TA1537 at 50 to 100 uM by Ames test in presence of liver S9 fraction; type: toxicity, organism-based; conditions: salmonella enterica subsp. enterica serovar typhimurium, s9, 100 µM
Method in brief: (§2)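 Bacterial reverse mutation (Ames) test in TA98, TA100, TA1535 and TA1537 strains, with and without liver S9 metabolic activation. Test concentrations 5, 10, 50 and 100 μM.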

[15] = Metabolic stability in human liver microsomes assessed as compound remaining at 0.1 uM after 1 hr; type: ADME, Microsome; conditions: read-out: Stability
Method in brief: (§3)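 Human or CD-1 mouse liver microsomes incubated with 0.1 μM test compound for 1 h. Percent parent compound remaining unchanged was measured.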

[16] = test system: Salmonella typhimurium; test: Genotoxicity in Salmonella typhimurium TA1535 at 5 to 100 uM by Ames test; type: toxicity, organism-based; conditions: salmonella enterica subsp. enterica serovar typhimurium; method in brief: as §2
[17] = target: CYP2C9 (Homo sapiens, UniProt P11712); test: Inhibition of CYP2C9 (unknown origin) at 10 uM relative to control; type: ADME
Method in brief: (§4)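 Inhibition of CYP1A, CYP2C9, CYP2C19, CYP2D6 and CYP3A isoforms measured in the presence of 10 μM test compound, expressed as percent inhibition.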

[18] = target: T3, hERG (KCNH2) (Homo sapiens, UniProt Q12809); test: Inhibition of human ERG at 0.1 uM relative to control
Method in brief: (§5)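 Human ERG inhibition tested at three concentrations (0.1, 1 and 10 μM), expressed as percent inhibition.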

[19] = test system: Salmonella typhimurium; test: Genotoxicity in Salmonella typhimurium TA100 at 5 to 100 uM by Ames test; type: toxicity, organism-based; conditions: salmonella enterica subsp. enterica serovar typhimurium; method in brief: as §2
[20] = test system: Caco-2; test: Permeability from basolateral to apical side in human Caco2 cells at pH 7.4; type: ADME, cell-based; conditions: caco-2, pH 7.4
Method in brief: (§6)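 Bidirectional Caco-2 monolayer permeability, apical-to-basolateral and basolateral-to-apical, at pH 7.4 on both sides. Run with and without the P-gp inhibitor verapamil. Apparent permeability given in cm/s.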

[21] = test system: Salmonella typhimurium; test: Genotoxicity in Salmonella typhimurium TA1537 at 5 to 10 uM by Ames test in presence of liver S9 fraction; type: toxicity, organism-based; conditions: salmonella enterica subsp. enterica serovar typhimurium, s9, 10 µM
[22] = target: CYP2C19 (Homo sapiens, UniProt P33261); test: Inhibition of CYP2C19 (unknown origin) at 10 uM relative to control; type: ADME; method in brief: as §4
[23] = test system: CYP3A; test: Inhibition of CYP3A (unknown origin) at 10 uM relative to control; type: ADME; conditions: human; method in brief: as §4
[24] = target: CYP2D6 (Homo sapiens, UniProt P10635); test: Inhibition of CYP2D6 (unknown origin) at 10 uM relative to control; type: ADME; method in brief: as §4
[25] = target: T4, Neuronal acetylcholine receptor; alpha4/beta2 (Homo sapiens, UniProt P17787+P43681); test: Agonist activity at human alpha4beta2 nACHR expressed in human SHEP1 cells assessed as stimulation of 86Rb+ ion efflux after 5 mins by liquid scintillation counting analysis; type: cell-based
[26] = test system: Salmonella typhimurium; test: Genotoxicity in Salmonella typhimurium TA1535 at 5 to 100 uM by Ames test in presence of liver S9 fraction; type: toxicity, organism-based; conditions: salmonella enterica subsp. enterica serovar typhimurium, s9, 100 µM; method in brief: as §2
[27] = test system: Plasma; test: Plasma protein binding in human at 10 uM; type: ADME, cell-free
Method in brief: (§7)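 Plasma protein binding measured in human and CD-1 mouse plasma at 10 μM test compound, given as percent bound.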

[28] = test system: Salmonella typhimurium; test: Genotoxicity in Salmonella typhimurium TA98 at 5 to 100 uM by Ames test in presence of liver S9 fraction; type: toxicity, organism-based; conditions: salmonella enterica subsp. enterica serovar typhimurium, s9, 100 µM; method in brief: as §2
[29] = target: T4, Neuronal acetylcholine receptor; alpha4/beta2; test: Antagonist activity at human alpha4beta2 nACHR expressed in human SHEP1 cells assessed as inhibition of carbamylcholine-induced 86Rb+ ion efflux preincubated for 10 mins by liquid scintillation counting analysis; type: cell-based
[30] = test system: Caco-2; test: Permeability from apical to basolateral side in human Caco2 cells at pH 7.4; type: ADME, cell-based; conditions: caco-2, pH 7.4; method in brief: as §6
[31] = test system: Salmonella typhimurium; test: Genotoxicity in Salmonella typhimurium TA98 at 5 to 100 uM by Ames test; type: toxicity, organism-based; conditions: salmonella enterica subsp. enterica serovar typhimurium; method in brief: as §2
[32] = test system: Salmonella typhimurium; test: Genotoxicity in Salmonella typhimurium TA100 at 5 to 100 uM by Ames test in presence of liver S9 fraction; type: toxicity, organism-based; conditions: salmonella enterica subsp. enterica serovar typhimurium, s9, 100 µM; method in brief: as §2
[33] = test system: Salmonella typhimurium; test: Genotoxicity in Salmonella typhimurium TA1537 at 5 to 100 uM by Ames test; type: toxicity, organism-based; conditions: salmonella enterica subsp. enterica serovar typhimurium; method in brief: as §2
[34] = Metabolic stability in CD-1 mouse liver microsomes assessed as compound remaining at 0.1 uM after 1 hr; type: ADME, Microsome; conditions: CD-1, liver microsomes; read-out: Stability; method in brief: as §3
[35] = target: T3, hERG (KCNH2); test: Inhibition of human ERG at 10 uM relative to control; method in brief: as §5
[36] = Metabolic stability in human hepatocytes assessed as compound remaining at 1 uM after 2 hrs; type: ADME, cell-based, Hepatocyte; conditions: read-out: Stability
Method in brief: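 Cryopreserved human hepatocytes incubated with 1 μM test compound for 2 h. Percent parent compound remaining unchanged was measured.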

[37] = Chemical stability of the compound at room temperature; type: physicochemical
[38] = target: T3, hERG (KCNH2); test: Inhibition of human ERG at 1 uM relative to control; method in brief: as §5
[39] = test system: Plasma; test: Plasma protein binding in CD-1 mouse at 10 uM; type: ADME, cell-free; method in brief: as §7

T1 sequence (P17787 whole entry): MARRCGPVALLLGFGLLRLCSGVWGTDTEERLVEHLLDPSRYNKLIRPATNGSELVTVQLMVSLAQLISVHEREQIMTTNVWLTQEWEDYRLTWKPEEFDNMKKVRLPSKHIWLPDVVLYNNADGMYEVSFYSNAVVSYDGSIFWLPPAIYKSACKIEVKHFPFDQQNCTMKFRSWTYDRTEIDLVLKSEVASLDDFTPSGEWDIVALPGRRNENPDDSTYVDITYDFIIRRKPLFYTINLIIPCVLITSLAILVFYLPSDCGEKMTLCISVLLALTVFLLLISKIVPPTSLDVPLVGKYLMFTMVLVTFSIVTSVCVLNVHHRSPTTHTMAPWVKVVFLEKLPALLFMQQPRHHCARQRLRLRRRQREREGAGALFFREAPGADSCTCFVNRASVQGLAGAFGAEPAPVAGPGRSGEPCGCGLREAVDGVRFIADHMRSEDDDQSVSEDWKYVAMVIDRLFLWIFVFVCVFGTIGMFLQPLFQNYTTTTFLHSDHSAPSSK
T1 sequence (P32297 whole entry): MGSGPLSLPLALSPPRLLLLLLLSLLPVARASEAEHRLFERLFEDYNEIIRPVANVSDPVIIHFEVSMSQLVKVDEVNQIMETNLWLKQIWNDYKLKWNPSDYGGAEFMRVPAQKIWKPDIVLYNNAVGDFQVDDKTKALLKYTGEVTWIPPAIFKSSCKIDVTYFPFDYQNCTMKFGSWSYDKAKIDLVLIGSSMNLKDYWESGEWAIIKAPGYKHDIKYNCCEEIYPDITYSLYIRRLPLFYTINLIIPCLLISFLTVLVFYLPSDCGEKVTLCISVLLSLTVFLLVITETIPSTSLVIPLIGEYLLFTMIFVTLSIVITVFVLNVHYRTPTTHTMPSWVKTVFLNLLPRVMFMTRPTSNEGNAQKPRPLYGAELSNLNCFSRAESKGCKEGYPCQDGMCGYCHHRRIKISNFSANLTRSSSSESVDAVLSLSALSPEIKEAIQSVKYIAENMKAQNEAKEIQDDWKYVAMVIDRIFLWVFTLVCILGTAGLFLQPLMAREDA
T1 sequence (Q15825 whole entry): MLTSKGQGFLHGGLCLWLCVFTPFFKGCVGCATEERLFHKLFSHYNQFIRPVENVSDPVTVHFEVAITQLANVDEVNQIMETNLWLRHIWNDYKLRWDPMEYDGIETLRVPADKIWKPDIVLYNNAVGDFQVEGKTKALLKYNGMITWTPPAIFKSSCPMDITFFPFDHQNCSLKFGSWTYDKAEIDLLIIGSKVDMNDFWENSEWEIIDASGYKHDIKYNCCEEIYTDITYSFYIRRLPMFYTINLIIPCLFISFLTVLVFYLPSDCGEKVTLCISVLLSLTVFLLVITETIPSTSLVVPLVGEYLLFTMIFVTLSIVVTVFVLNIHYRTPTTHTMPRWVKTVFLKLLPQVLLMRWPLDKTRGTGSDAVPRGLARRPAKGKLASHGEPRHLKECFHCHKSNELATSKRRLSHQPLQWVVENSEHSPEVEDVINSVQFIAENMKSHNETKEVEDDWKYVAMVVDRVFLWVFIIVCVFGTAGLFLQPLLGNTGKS
T1 sequence (Q05901 whole entry): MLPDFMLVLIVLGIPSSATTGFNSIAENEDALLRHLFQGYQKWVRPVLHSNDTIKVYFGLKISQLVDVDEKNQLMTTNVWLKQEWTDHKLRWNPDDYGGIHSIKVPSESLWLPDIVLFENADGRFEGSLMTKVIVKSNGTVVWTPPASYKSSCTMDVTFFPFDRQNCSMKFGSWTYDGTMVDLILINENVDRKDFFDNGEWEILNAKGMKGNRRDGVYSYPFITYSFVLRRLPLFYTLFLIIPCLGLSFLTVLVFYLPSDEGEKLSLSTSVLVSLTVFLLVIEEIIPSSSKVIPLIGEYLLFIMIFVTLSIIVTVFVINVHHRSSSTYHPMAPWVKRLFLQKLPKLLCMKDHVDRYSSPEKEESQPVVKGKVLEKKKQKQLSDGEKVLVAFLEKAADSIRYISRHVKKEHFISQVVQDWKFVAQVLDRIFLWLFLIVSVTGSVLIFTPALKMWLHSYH
T3 sequence (Q12809 whole entry): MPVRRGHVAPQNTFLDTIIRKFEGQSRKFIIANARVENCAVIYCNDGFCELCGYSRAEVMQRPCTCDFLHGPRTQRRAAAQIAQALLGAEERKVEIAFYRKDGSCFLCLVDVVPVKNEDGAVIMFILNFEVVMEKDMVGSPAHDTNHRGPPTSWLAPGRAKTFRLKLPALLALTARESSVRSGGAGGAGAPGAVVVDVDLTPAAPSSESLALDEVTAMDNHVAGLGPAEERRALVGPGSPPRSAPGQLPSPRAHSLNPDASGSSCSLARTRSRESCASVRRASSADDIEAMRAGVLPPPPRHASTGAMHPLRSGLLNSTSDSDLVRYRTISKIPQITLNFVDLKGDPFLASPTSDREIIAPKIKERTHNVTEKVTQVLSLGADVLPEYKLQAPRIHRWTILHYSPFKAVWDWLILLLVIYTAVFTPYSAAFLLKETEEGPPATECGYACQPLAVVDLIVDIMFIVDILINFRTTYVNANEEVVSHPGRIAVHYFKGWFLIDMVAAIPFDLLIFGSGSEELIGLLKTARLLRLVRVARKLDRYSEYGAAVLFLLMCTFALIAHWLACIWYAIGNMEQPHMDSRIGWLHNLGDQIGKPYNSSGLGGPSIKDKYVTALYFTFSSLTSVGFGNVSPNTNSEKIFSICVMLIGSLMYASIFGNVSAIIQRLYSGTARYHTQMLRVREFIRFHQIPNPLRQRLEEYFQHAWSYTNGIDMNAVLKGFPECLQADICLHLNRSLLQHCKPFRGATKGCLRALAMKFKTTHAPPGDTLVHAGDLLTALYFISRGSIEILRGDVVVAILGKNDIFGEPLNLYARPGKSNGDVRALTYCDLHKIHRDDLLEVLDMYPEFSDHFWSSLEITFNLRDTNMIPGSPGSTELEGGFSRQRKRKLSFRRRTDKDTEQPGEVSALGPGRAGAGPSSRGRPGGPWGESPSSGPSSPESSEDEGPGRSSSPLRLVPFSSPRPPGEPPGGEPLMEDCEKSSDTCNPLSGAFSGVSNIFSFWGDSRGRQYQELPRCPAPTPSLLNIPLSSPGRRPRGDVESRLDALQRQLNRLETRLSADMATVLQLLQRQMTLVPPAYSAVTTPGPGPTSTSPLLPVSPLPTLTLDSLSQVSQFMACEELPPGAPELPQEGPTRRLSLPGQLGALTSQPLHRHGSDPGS
T4 sequence (P17787 whole entry): as the sequence (P17787 whole entry) above
T4 sequence (P43681 whole entry): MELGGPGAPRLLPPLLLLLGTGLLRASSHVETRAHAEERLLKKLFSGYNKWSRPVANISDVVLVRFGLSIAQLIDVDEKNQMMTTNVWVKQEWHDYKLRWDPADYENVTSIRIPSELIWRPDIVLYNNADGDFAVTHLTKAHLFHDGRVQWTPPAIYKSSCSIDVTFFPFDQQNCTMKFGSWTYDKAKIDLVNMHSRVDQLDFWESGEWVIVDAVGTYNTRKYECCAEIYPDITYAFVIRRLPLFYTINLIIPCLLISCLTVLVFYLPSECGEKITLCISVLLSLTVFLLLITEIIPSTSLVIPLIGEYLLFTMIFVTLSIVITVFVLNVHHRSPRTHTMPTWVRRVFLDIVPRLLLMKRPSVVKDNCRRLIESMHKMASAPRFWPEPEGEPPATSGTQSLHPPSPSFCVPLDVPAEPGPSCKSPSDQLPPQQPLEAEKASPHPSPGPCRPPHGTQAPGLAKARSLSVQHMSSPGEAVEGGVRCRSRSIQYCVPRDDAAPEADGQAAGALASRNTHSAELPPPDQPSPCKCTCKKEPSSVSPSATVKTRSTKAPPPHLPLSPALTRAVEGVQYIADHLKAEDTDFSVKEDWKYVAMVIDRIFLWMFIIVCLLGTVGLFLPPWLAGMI
Sequence of CYP2C9 (P11712 whole entry, canonical isoform): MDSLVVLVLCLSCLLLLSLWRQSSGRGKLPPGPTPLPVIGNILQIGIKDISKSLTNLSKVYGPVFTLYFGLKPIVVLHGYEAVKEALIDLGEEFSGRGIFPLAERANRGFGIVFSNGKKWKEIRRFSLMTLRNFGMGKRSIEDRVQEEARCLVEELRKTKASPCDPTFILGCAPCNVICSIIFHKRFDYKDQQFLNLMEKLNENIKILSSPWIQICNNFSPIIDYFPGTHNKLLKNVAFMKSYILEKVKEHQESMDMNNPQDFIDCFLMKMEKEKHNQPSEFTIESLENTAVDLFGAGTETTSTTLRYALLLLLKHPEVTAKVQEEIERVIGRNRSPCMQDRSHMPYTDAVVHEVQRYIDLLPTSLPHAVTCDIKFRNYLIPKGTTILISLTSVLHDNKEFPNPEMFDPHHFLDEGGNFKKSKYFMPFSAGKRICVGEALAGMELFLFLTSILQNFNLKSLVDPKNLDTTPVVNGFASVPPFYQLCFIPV
Sequence of CYP2C19 (P33261 whole entry): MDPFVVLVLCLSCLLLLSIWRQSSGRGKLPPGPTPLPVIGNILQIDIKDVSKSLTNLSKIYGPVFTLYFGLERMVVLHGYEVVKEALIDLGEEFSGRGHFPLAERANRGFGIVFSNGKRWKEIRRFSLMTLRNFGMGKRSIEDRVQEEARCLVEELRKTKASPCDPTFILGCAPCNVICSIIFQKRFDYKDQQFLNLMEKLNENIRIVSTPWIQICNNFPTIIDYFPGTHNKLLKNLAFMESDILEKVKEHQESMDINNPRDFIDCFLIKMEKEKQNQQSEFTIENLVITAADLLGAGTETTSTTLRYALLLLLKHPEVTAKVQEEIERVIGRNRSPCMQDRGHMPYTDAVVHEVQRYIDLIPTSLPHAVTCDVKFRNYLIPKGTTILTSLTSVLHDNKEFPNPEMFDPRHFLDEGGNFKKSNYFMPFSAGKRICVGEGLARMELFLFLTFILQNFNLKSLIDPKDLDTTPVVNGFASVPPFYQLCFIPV

COCC[C@H]1C[C@@H]1c1cncc(OC[C@@H]2CCN2)c1
pEC50 [1]: 8.13
pIC50 [2]: 8.01

COCC[C@H]1C[C@@H]1c1cncc(OC[C@@H]2CCCN2C)c1.O=C(O)C(O)C(O)C(=O)O
Activity [3]: Non-toxic
Activity [4]: Non-toxic

COCC[C@H]1C[C@@H]1c1cncc(OC[C@H]2CCNC2)c1.O=C(O)C(F)(F)F (single isomer, unassigned)
Activity [5]: Toxic
inhibition [6]: inactive
Activity [7]: Toxic
Activity [8]: Toxic
Activity [9]: Active

COCC[C@H]1C[C@@H]1c1cncc(OC[C@@H]2CCCN2)c1
Activity [10]: inactive
pEC50 [1]: 7.29
inhibition [6]: inactive
pIC50 [2]: 6.65
Activity [9]: Active

CN[C@H]1CC[C@@H](c2ccc(Cl)c(Cl)c2)c2ccccc21
Activity [11]: Active

COCC[C@H]1C[C@@H]1c1cncc(OC[C@@H]2CCCN2C)c1
Activity [12]: Active
Activity [13]: Active
inhibition [6]: inactive
Activity [9]: Active

COCC[C@H]1C[C@@H]1c1cncc(OC[C@@H]2CCCN2C)c1.O=C(O)C(F)(F)F
Activity [14]: Toxic
remaining at 1 h, 0.1 µM [15]: 103%
Activity [16]: Non-toxic
inhibition at 10 µM [17]: 30%
inhibition at 0.1 µM [18]: 4%
pEC50 [1]: 8.05
Activity [19]: Non-toxic
permeability [20]: 18.4 ×10⁻⁶ cm/s
Activity [21]: Non-toxic
inhibition at 10 µM [22]: 21%
inhibition at 10 µM [23]: 10%
inhibition at 10 µM [24]: 44%
pEC50 [25]: 7.84
pIC50 [2]: 7.62
Activity [26]: Non-toxic
PPB [27]: 31%
Activity [28]: Non-toxic
pIC50 [29]: 7.70
permeability [30]: 90.9 ×10⁻⁶ cm/s
Activity [31]: Non-toxic
Activity [32]: Non-toxic
Activity [33]: Non-toxic
remaining at 1 h, 0.1 µM [34]: 90.1%
inhibition at 10 µM [35]: 23%
remaining at 2 h, 1 µM [36]: 85.7%
Stability [37]: Stable
inhibition at 1 µM [38]: 7%
PPB [39]: 11%
